HSF1 activator: HSF-1 activators, primary screen, NIH3T3-HGL cells, MG132 stress, luminescence, single point; activation, % at 9 µM; AID 504408, 2011; NIH3T3-HGL HSF-1 luciferase reporter, 8 h; 100% = twice DMSO control signal; 300,000 tested, 1.7% active;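 active = mean replicate activation of at least 50% with a set share of replicates each reaching 50%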
T cruzi inh: inhibitors of intracellular T. cruzi growth, primary screen, luminescence, NIH3T3 host cells; T. cruzi beta-gal in NIH3T3, 90 h; inhibition, % (test concentration not listed); 300,000 tested, 1.4% active; AID 1885, 2009;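 active = mean inhibition across valid replicates above about 55%, limit read from the data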;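 note: signal also drops with host cell toxicity which is not excluded here; higher percent means less beta-gal luminescence so fewer parasites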
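Material: NIH/3T3 host cells with β-galactosidase reporter T. cruzi; Input: 5,000 host fibroblasts per well; Medium: DMEM, 2% fetal bovine serum; Compound: 50 nL DMSO compound solution per well; Schedule: 3 h host attachment, then at least 90 h co-culture; Detection: luminescent β-galactosidase signal after 60 min lysis.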
697 NFkB inh: inhibitors of PMA/ionomycin-induced NF-kB reporter, 697 cells, primary screen, B-cell NF-kB inhibitor project, cell-based, luminescence, uHTS; inhibition, % at 4 µM; 330,000 tested, 0.33% active; 697 B-cell NF-kB luciferase reporter, 16 h; in the data active = inhibition above about 35%
Jurkat NFkB inh: inhibitors of induced NF-kB luciferase reporter, primary screen, TCR NF-kB activation inhibitor project, cell-based, luminescence, uHTS. Jurkat, PMA/ionomycin-induced NF-kB luciferase reporter. 330,000 tested, 0.53% active. inhibition, % at 4 µM. AID 435003, 2010; in the data active = inhibition above about 50%
GPR7 antag: GPR7 receptor antagonists, primary screen, cell-based, fluorescence, single concentration; Neuropeptides B/W receptor type 1 (Homo sapiens), P48145; GPR7-expressing cells, fluorescence antagonist assay; inhibition, % at 4.4 µM; 290,000 tested, 1.1% active; in the data active = inhibition above about 16%, passing the limit was not always enough;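 note: cells stimulated with the agonist NPW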
Target sequence (P48145 whole entry, looked up): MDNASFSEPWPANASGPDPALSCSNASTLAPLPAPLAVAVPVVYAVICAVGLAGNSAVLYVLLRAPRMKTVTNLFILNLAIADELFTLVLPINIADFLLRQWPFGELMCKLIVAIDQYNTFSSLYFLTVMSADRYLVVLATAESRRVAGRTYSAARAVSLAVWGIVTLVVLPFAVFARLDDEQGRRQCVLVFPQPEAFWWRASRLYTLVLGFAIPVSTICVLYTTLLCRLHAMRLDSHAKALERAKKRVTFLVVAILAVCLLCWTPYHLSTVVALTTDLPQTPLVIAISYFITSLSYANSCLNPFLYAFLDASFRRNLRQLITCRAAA
HSF1 inhib: HSF1 inhibitors in luciferase reporter cells, primary screen, cell-based, NIH3T3, luminescence | 300,000 tested, 0.77% active | NIH3T3-HGL HSE-luciferase, MG132-induced, luminescence 8 h; hits give low values | activity change, negative = inhibition, % at 7.5 µM (by protocol);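 active = more than half of replicate wells show activity change below -50%, luminescence cut by over half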;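 note: luciferase reports HSF-1 transcriptional activity via heat shock element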
Numbers stand for hits; i = inactive; nt = no result given. Only some compounds are listed: those with a hit (about 4.8% of all), similar ones and a draw of the others.

SMILES	HSF1 activator	T cruzi inh	697 NFkB inh	Jurkat NFkB inh	GPR7 antag	HSF1 inhib
COC(=O)/C=C1/N/C(=N\c2nc(C)cc(C)n2)N(c2ccc(C)c(C)c2)C1=O	91	i	i	i	i	i
CCCCc1cc(=O)oc2cc(C)cc(OCC(=O)NCc3ccccn3)c12	i	i	i	i	i	i
CCOC(=O)C1(Cc2ccccc2Cl)CCN(C(=O)CN2CCOC2=O)CC1	i	i	i	i	i	i
CCOC(=O)C1=C(c2ccccc2)NC(=S)NC1c1ccc(Cl)c([N+](=O)[O-])c1 (stereo not given)	i	i	i	i	i	i
COc1ccc(C(=O)O)cc1S(=O)(=O)Nc1ccc(Oc2ccccc2)cc1	nt	nt	i	i	nt	nt
Cc1c(CCOC(=O)c2ccccc2)sc[n+]1CC(=O)c1ccc(Br)cc1	i	i	i	i	20	i
O=C(/C=C/c1cccc(F)c1)NC1CCN(Cc2ccccc2)CC1	i	55	i	i	i	i
Cc1cccc(N(CC(=O)NC2CCCC2)C(=O)c2cc3cc4cccc(C)c4nc3s2)c1C	i	57	i	i	i	i
Cc1nnc(SCc2cc([N+](=O)[O-])cc3c2OCOC3)n(N)c1=O	i	i	i	i	i	i
C=CCc1cccc(CNc2ccc(Br)cc2)c1O	i	i	i	i	i	i
COc1cc([N+](=O)[O-])c(N2CCOCC2)c([N+](=O)[O-])c1OC	i	75	i	i	i	i
COc1cc(OC)cc(C(=O)NC(C(=O)Nc2ccc(N3CCOCC3)cc2)C(C)C)c1 (stereo not given)	nt	nt	i	i	nt	nt
COc1cccc(-c2cc(C(=O)Nc3cccnc3)no2)c1	78	i	i	i	i	i
O=C(CNCc1ccc(F)cc1)Nc1ccc(C(=O)N2CCCCC2)cc1	i	i	i	i	i	i
COc1ccc(-n2c(C)cc(/C=C3\C(=O)NN(c4ccccc4)C3=O)c2C)cc1	i	i	i	i	i	i
O=S1(=O)CCOCCN1Cc1ccc(Cl)cc1Cl	i	i	i	i	i	i
C/C(N)=C(/C#N)C(=O)COC(=O)c1ccccc1C(=O)c1ccc(C)cc1	i	i	i	i	i	i
CCc1nnc(NC(=O)CSc2nnc3c(C)cc4c(C)ccc(C)c4n23)s1	i	i	i	i	i	i
CCc1nnc(NC(=O)c2cccc(S(=O)(=O)N3CCCCC3)c2)s1	i	i	i	i	i	-56
S=c1[nH]cc(Cc2ccccc2)s1	60	i	i	i	i	i
O=C(Nc1cccc(C(F)(F)F)c1)Oc1ccc(Cl)c2cccnc12	i	69	nt	nt	32	i
COc1ccc2[nH]c(CN3CCN(CCC(C)C)C(CCO)C3)c(C)c2c1 (stereo not given)	i	60.8	i	i	i	i
CN1CC=C2C(C#N)=C(N)C(C#N)(C#N)C(c3cccc(Cl)c3Cl)C2C1 (stereo not given)	113	i	i	i	i	i
Cc1ccc(CCN2CCN=C2Nc2ccccc2)cc1	nt	nt	i	i	nt	nt
COc1ccc(NC(=O)N2CCN(C(=O)c3ccco3)CC2)c(OC)c1	i	i	i	i	i	i
SMILES	HSF1 activator	T cruzi inh	697 NFkB inh	Jurkat NFkB inh	GPR7 antag	HSF1 inhib
Cc1cc(C)cc(N(CC(=O)NCC2CCCO2)C(=O)CCC(=O)Nc2nccs2)c1 (stereo not given)	i	i	i	i	i	i
Cc1ccc(N2Cc3ccccc3C2=O)cc1	i	i	i	i	i	i
c1ccc(CCn2nnnc2C(c2cccnc2)N2CCN(c3nc4ccccc4s3)CC2)cc1 (stereo not given)	i	60	i	i	i	i
CCCOc1ccc(Br)cc1CSC(=N)N	i	i	i	i	54	i
COc1ccc(-c2noc(-c3ccccc3C(=O)Nc3cccnc3)n2)cc1	i	i	i	i	14	i
C=CCC(Nc1ccccc1)c1ccc(OC)c(OC)c1 (stereo not given)	i	i	i	i	i	-62.8
CCOC(=O)/C(=N\Nc1ccccc1)c1csc(Nc2ccc(C)cc2)n1	i	60	i	i	i	i
CCN(Cc1ccc(C#CCCO)cc1)CC1CCCN(CCc2cccc(F)c2)C1 (stereo not given)	i	64	i	i	i	i
CC(=O)Nc1ccc(C(=O)CCl)cc1	nt	nt	i	i	nt	nt
CC(=O)c1cn(CC(=O)Nc2ccccc2C)c2ccccc12	i	i	i	i	i	-80
CC(C)[C@H](NC(=O)c1ccco1)C(=O)Nc1ccc(OC(F)F)cc1	i	i	i	i	i	i
CCc1ccc2c(c1)[C@H]1OCC[C@H]1[C@@H](c1cccs1)N2	69.4	i	i	i	i	i
O=C(NCc1ccccc1CN1CCCC1)c1ccc(Cl)c(N2CCCC2=O)c1	nt	nt	i	i	nt	nt
CCOCCCNS(=O)(=O)c1ccc(NC(=O)N2c3ccccc3Sc3ccccc32)cc1	i	i	i	i	i	i
COc1ccc(/C(N)=N/OC(=O)CCc2ccccc2)cc1	55	i	i	i	i	i
COc1ccc(CC(=O)N2CCc3ccccc3C2)cc1	i	i	i	i	i	i
CN(C)C=NC(=O)c1cc(C(=O)c2ccc(C(C)(C)C)cc2)c[nH]1	50	i	i	i	i	i
COC(=O)c1cn(NC(=O)CCC2CCCC2)c(=O)c2ccccc12	i	i	i	i	i	-77
CSCCC(NS(=O)(=O)c1ccc(Cl)c(Cl)c1)C(=O)O (stereo not given)	i	i	i	i	i	i
COc1ccc(CC(=O)NCC2CCCN(Cc3ccc(SC)cc3)C2)cc1 (stereo not given)	i	67.8	i	i	i	i
COc1ccc(C2=NN3C(C2)c2ccccc2OC3c2cccs2)cc1 (stereo not given)	62.7	i	i	i	i	i
COC(=O)CCn1nc(-c2ccc(Cl)cc2)c2ccccc2c1=O	nt	i	i	i	i	nt
O=C(CN1CCC(c2nc3ccccc3s2)CC1)NCc1ccccc1	i	64	i	i	i	i
COc1cccc(/C=N/Nc2cc(Cl)nc(C)n2)c1O	i	i	i	i	i	i
CC(=O)c1ccc(NC(=O)CCCN2C(=O)/C(=C/C(C)=C/c3ccccc3)SC2=S)cc1	70	i	i	i	i	i

Compound activity as filed in PubChem BioAssay.
